# Shown are actives, neighbours in structure and some others; about 2% of the full set was active somewhere.
# Statin myotox sup: protects C2C12 myotubes from simvastatin toxicity; ATP luminescence, 48 h; scaled: DMSO 0, geranylgeraniol control 100; rescue of ATP level, % at 7.49 µM; hit rate 0.78% among 330,000;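 active = mean ATP rescue above about 67%, or every replicate alone reaching that limit, limit read from the data, passing the limit was not always enough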;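 also: myotubes were challenged with 10 µM simvastatin during compound exposure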
# dFosB act-1: enhances mouse delta FosB homodimer DNA binding; AID 493131; purified delta FosB, TAMRA-CDK5 oligo fluorescence polarization; percent of positive-control signal above neutral wells; hit rate 0.99% among 340,000; activation, % at 25 µM;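 active = mean activation above about 17%, with every replicate also reaching it, limit read from the data, passing the limit was not always enough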
# CAL PDZ FP-1: inhibitors of human CAL PDZ peptide binding | Q9HD26 | purified CAL PDZ, TMR-peptide fluorescence polarization, 1 h | inhibition, % at 20 µM | hit rate 0.02% among 330,000 | AID 504414;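 active = highest replicate inhibition of at least 40%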
#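 material = purified tagged CAL PDZ domain construct (CerCALP) | buffer or medium = sodium phosphate/NaCl buffer pH 7.4 with TCEP, IgG, Thesit | reagent = TMR-labelled reporter peptide T*-PRC34 bound in PDZ groove | incubation = 1 h room-temperature incubation prior to read | measured by = fluorescence polarization (mP) | evaluation = percent inhibition from loss of millipolarization | control set = unlabelled peptide and DMSO controls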
# S100A4 inh HTS: inhibitors of human S100A4 binding to myosin IIA peptide. P26447. S100A4/TAMRA-MyoIIA peptide fluorescence polarization. inhibition, % at 10.7 µM. hit rate 0.14% among 360,000;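 active = mean inhibition of at least 70% across replicates, with every replicate also reaching that level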
#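 Test system – S100A4 monomer (human) · Compound – single-point compound testing · Schedule – 5 min incubation before reading · Probe or stimulus – TAMRA-labelled myosin IIA heavy-chain peptide probe, 5 nM · Benchmarks – neutral control DMSO, positive control TFP · Medium – Calcium-containing HEPES buffer, pH 7.2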
# CAL PDZ FP-2: blocks peptide binding to the human CAL PDZ domain | Q9HD26 | purified CAL PDZ, TMR-peptide fluorescence polarization, 1 h | inhibition, % at 24.9 µM | hit rate 0.92% among 300,000 | AID 602252;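 active = mean inhibition of at least 30% with at least half of replicates also reaching 30%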
# CDK5 p35 inh: CDK5/p35 (human) kinase inhibition; AID 488839; Recombinant CDK5/p35, ADP-Glo luminescence, 60 min; inhibition, % at 10 µM; hit rate 0.01% among 330,000;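 active = highest replicate inhibition of at least 50% and at least 75% of replicates reaching 50%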
# Target sequence (Q00535 whole entry, looked up): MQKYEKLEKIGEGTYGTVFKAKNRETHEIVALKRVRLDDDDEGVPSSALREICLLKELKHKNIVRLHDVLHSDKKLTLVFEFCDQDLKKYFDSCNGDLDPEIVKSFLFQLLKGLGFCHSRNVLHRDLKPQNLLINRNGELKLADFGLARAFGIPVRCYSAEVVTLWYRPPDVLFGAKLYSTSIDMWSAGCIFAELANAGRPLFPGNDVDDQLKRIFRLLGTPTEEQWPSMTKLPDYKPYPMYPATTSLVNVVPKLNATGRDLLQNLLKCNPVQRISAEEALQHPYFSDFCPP
# Target sequence (Q15078 whole entry, looked up): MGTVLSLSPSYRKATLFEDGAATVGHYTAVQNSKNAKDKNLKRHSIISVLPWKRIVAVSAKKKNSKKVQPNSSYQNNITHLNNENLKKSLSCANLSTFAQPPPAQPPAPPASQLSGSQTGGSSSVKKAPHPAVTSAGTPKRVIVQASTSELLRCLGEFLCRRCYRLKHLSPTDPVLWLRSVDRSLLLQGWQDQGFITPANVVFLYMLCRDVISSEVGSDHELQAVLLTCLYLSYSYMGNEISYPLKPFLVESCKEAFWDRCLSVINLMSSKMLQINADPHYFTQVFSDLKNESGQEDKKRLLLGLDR
# dFosB act-2: activators of mouse delta FosB homodimer DNA binding | AID 588690 | purified delta FosB, TAMRA-CDK5 oligo fluorescence polarization; normalised: neutral wells 0, positive control 100 | shares compounds with dFosB act-1 | activation, % at 24.9 µM | 2,400 tested, under 10 active;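 active = highest replicate activation at or above 34% and every replicate reaching that threshold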;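 also: higher polarization means more probe DNA bound by delta FosB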
# Hits are given with their value; . = inactive; / = no result shown.
SMILES,Statin myotox sup,dFosB act-1,CAL PDZ FP-1,S100A4 inh HTS,CAL PDZ FP-2,CDK5 p35 inh,dFosB act-2
CCn1c(C)cc(/C=C2/SC(=O)N(C(C)C(=O)OC)C2=O)c1C (stereo not given),.,.,.,.,.,.,/
COc1ccc(NC(=O)NNC(=O)COc2ccc(Cl)cc2C)cc1OC,.,45.2,.,.,.,.,.
CCOC(=O)N1CCN(S(=O)(=O)c2ccc(C(=O)N(CCCN(C)C)c3nc4ccc(CC)cc4s3)cc2)CC1,.,32,.,.,.,.,.
Cc1cnc(NC(=O)c2ccc(-c3nc4ccccc4s3)o2)s1,.,.,.,/,.,.,/
CCc1nnc2n1N=C(c1ccc(-c3cc(Cl)ccc3Cl)o1)CS2,.,29.6,.,/,.,.,.
CC(C)C(=O)Nc1cccc(NC(=S)NC(=O)c2ccc3c(c2)OCO3)c1,.,.,.,.,.,.,/
CS(=O)(=O)c1cccc(C(=O)OCC(=O)NC(=O)Nc2ccccc2F)c1,.,22.4,.,.,/,.,.
O=C(NCCSc1ccc(Br)cc1)c1ccccc1,/,.,/,.,.,.,/
C[C@H](CO)N1C[C@H](C)[C@@H](CN(C)C(=O)Nc2ccc3c(c2)OCO3)Oc2ncc(C#CC3(O)CCCC3)cc2C1=O,.,/,/,.,/,/,/
O=C(NC1CCCCC1)C(c1ccc(F)cc1)N(Cc1cccs1)C(=O)CN1C(=O)c2ccccc2S1(=O)=O (stereo not given),/,29,.,/,.,.,.
Cc1ccc(CNC(=O)CCCCn2c(=O)[nH]c3ccsc3c2=O)cc1,.,.,.,.,.,.,/
CN(C)CCN(C(=O)c1ccc(S(=O)(=O)N2CCc3ccccc32)cc1)c1nc2ccc(F)cc2s1,.,62,.,.,.,.,.
CN1C(=O)C2(C(C#N)=C(N)N(c3cc(Cl)cc(Cl)c3)C3=C2C(=O)CCC3)c2ccccc21 (stereo not given),/,.,.,/,.,.,/
O=C(CN1C(=O)S/C(=C\c2ccc(Cl)cc2)C1=O)NC1C=CS(=O)(=O)C1 (stereo not given),.,20,.,.,.,.,.
CC1CCCN(c2ccc([N+](=O)[O-])s2)C1 (stereo not given),/,.,.,.,.,.,/
Cc1cnc(NC(=O)c2ccc(-c3ccc([N+](=O)[O-])cc3)o2)s1,.,59.9,.,.,.,.,.
O=C(Nc1ncc(Cc2ccccc2Cl)s1)c1ccc(-c2cccc([N+](=O)[O-])c2)o1,.,21.7,.,/,.,.,.
Cc1nn(-c2ccccc2)cc1/C=N/NC(=O)c1cccs1,.,.,.,.,.,.,/
Cc1ccc(NC(=O)NNC(=O)COc2ccc([N+](=O)[O-])cc2)cc1C,.,31.9,.,.,/,.,.
COc1ccc(Nc2nnc(SCC(=O)/C=C3/N(C)c4ccccc4C3(C)C)s2)cc1,/,42.8,.,/,.,.,.
O=C(NCCN1CCN(C(=O)c2cccc(Br)c2)CC1)C(=O)NCc1ccccc1,/,.,.,.,.,.,/
Cc1ccc(S(=O)(=O)C(C#N)c2nc3ccccc3nc2N2CCN(C)CC2)cc1C (stereo not given),.,.,.,/,.,.,/
CC=Cc1ccc2n(c1=O)C[C@H]1[C@H](CO)[C@@H](C(=O)N[C@@H](C)c3ccccc3)N(C(=O)c3ccccn3)[C@@H]21 (mixture of isomers),.,/,/,.,/,/,/
O=C(N/N=C/c1ccccc1)c1[nH]ncc1Br,.,.,/,.,.,.,/
O=C(Cn1cnc2c(oc3nc4c(cc32)CCCC4)c1=O)Nc1cccc(Cl)c1,.,20.2,.,.,.,/,.
SMILES,Statin myotox sup,dFosB act-1,CAL PDZ FP-1,S100A4 inh HTS,CAL PDZ FP-2,CDK5 p35 inh,dFosB act-2
COc1ccccc1C1=NOC(C)(c2sc(-c3ccccc3)nc2C)C1 (stereo not given),.,.,.,.,.,.,/
CCOC(=O)/C=C/C(=O)Nc1ccc(S(=O)(=O)Nc2c(C)cc(C)cc2C)cc1,/,19.9,.,.,.,.,.
COc1ccc(C(=O)Sc2ccc(Cl)cc2)cc1OC,.,21,.,/,.,.,.
Cc1ccc(-c2cc(C(=O)Nc3ccc(S(=O)(=O)N4CC(C)OC(C)C4)cc3)[nH]n2)c(O)c1 (stereo not given),/,42.1,.,.,.,.,.
Cc1cc(C)cc(C(=O)Nc2ccc(NC(=O)c3cccs3)cc2)c1,/,24.7,.,.,.,.,.
OCCn1c(SCCOc2ccccc2F)nc2ccccc21,.,.,.,/,.,.,/
C=CCn1cnc2c(nnn2-c2ccc(Cl)cc2)c1=O,.,.,.,.,.,.,/
CC(=O)Nc1cccc(NC(=O)Nc2cccc3ccccc23)c1,.,20.8,.,.,.,.,.
Cc1cccc(S(=O)(=O)N2CCCCN3[C@@H](CO)[C@@H](c4ccc(-c5ccccc5)cc4)[C@@H]3C2)c1,/,/,/,.,/,/,/
O=C(CSc1nnc(NC(=O)C2CC2)s1)Nc1cccc(F)c1,.,28,.,.,.,.,.
CCN(CC)S(=O)(=O)c1ccc(N2CC(C(=O)NCCc3ccc(Cl)cc3)CC2=O)cc1 (stereo not given),.,.,.,.,.,.,/
Cc1ccc(O)c(-c2cc(C(=O)Nc3ccc(S(=O)(=O)N4CC(C)OC(C)C4)cc3)[nH]n2)c1 (stereo not given),.,.,.,/,.,.,/
C(=C\c1ccc2ccccc2n1)/c1ccccc1,.,.,.,.,.,.,/
Cc1ccc(-n2nc3c(=O)n(CCCC(=O)NCCc4ccccc4C)nc(C)c3c2C)cc1,/,.,.,.,.,.,/
Cc1cccc(NC(=O)NNC(=O)COc2ccc(Cl)cc2)c1,.,34.8,.,/,.,.,.
N=c1sccn1CC(=O)Nc1cc(Cl)ccc1Oc1ccccc1,/,.,.,/,.,.,/
O=C(CN(C(=O)CCC(=O)Nc1nccs1)c1ccc(F)cc1)NCc1ccc(F)cc1,.,.,.,.,.,.,/
CCNC(=O)C[C@H]1CC[C@@H]2[C@@H](COc3ccc(NC(=O)c4cccc(OC)c4)cc3C(=O)N2C)O1,.,/,/,.,/,/,/
O=C(Nc1ccccc1-c1ccccc1)NC1CC2CCCC(C1)N2CCc1ccccc1 (stereo not given),/,.,.,.,.,.,/
COc1cc(/C=N\NC(=O)c2ccc(C)nc2)ccc1OC(=O)c1ccc2c(c1)OCO2,/,138.9,.,/,.,.,.
Cc1ccc2nc(-c3cccnc3SCC(=O)N3c4ccccc4CC3C)[nH]c2c1 (stereo not given),/,29.0,.,.,.,.,.
Cc1cccc(C)c1NC(=O)Cn1nc(-c2ccccc2)nc1-c1ccccc1,.,45.3,.,/,.,.,.
